Data set [1] addresses T1, Metabotropic glutamate receptor 1 (Homo sapiens, UniProt Q13255). Briefly: Antagonist activity at human mGluR1 receptor expressed in CHO cell membranes assessed as inhibition of L-glutamate-induced calcium mobilization by FLIPR. The format is functional, cell-based. The method, boiled down: (§1)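 Human mGluR1a stably expressed in CHO cells; antagonism read as inhibition of the intracellular Ca2+ rise on FLIPR. IC50 is the mean of at least three independent determinations, each run in duplicate, reported ± SEM.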

Data set [2] in a line: Octanol to water distribution coefficient, log D at pH 7.4. Format: physicochemical.
The nature of data set [3]: Plasma clearance in rat at 3 mg/kg, po and 1 mg/kg, iv. The format is ADME, organism-based. The method, boiled down: (§2)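 Rats dosed orally at 3 mg/kg and intravenously at 1 mg/kg. Oral bioavailability (F), half-life and total plasma clearance were derived from the plasma profiles.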
Data set [4] is described as follows: Oral bioavailability in rat at 3 mg/kg. The format is ADME, organism-based. The following applies: in vivo. The method, boiled down:
as §2

Data set [5] is described as follows: Half life in rat at 3 mg/kg, po and 1 mg/kg, iv. The format is ADME, organism-based. The following applies: in vivo. In a few lines:
as §2

For data set [6], the target named is Metabotropic glutamate receptor 5 (Homo sapiens, UniProt P41594). Nature of the data set: Antagonist activity at human mGluR5 receptor expressed in CHO cell membranes assessed as inhibition of L-glutamate-induced calcium mobilization by FLIPR. The format is functional, cell-based. A general note: A change in cytosolic calcium serves as a functional read-out for many receptors and channels.
Sequence of Metabotropic glutamate receptor 5 (P41594 whole entry): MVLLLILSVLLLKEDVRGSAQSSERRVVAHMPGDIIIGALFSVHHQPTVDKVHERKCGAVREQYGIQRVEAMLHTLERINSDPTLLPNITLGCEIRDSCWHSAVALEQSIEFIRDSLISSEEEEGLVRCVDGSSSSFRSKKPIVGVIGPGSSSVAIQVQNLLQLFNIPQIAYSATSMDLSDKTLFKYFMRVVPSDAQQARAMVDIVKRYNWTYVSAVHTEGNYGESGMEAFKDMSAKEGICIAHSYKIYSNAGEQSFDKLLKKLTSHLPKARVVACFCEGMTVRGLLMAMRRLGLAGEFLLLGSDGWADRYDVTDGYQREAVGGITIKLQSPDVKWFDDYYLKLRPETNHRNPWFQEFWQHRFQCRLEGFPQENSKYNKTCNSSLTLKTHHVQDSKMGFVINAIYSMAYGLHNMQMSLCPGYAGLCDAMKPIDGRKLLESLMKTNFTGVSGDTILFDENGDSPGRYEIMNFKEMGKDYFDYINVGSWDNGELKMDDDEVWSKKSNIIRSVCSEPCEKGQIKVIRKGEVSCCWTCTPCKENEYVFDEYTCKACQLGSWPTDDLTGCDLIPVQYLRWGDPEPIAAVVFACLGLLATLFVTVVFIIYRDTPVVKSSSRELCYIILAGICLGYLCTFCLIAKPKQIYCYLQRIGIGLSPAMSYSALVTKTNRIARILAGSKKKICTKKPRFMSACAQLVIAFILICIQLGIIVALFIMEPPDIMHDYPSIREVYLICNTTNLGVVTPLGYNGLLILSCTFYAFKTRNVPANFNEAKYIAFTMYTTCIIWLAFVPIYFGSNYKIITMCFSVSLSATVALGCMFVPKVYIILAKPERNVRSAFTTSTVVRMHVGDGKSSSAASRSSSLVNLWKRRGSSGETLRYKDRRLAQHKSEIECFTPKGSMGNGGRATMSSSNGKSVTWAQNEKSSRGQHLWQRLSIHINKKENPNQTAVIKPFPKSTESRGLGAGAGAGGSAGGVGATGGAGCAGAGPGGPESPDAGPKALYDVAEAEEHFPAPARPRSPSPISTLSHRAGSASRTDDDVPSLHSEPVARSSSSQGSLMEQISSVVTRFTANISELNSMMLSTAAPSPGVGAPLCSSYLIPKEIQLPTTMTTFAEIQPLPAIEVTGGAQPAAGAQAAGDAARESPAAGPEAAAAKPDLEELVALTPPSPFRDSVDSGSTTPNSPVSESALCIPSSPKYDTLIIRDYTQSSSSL

Data set [7] deals with Rattus norvegicus. Nature of the data set: Induction of catalepsy in rat at 30 mg/kg, po.
Data set [8] is described as follows: Oral bioavailability in rat at 1 mg/kg. Format: ADME, organism-based. The note with it: in vivo. In a few lines: (§3)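 Rats dosed orally at 1 mg/kg and intravenously at 0.3 mg/kg. Oral bioavailability, half-life and total plasma clearance were derived from the plasma profiles.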
In data set [9] the target is Metabotropic glutamate receptor 1 (Rattus norvegicus, UniProt P23385). Nature of the data set: Antagonist activity at rat mGluR1 receptor expressed in CHO cell membranes assessed as inhibition of L-glutamate-induced calcium mobilization by FLIPR. Format: functional, cell-based.
Sequence of Metabotropic glutamate receptor 1 (Rattus norvegicus, UniProt P23385) (P23385 whole entry): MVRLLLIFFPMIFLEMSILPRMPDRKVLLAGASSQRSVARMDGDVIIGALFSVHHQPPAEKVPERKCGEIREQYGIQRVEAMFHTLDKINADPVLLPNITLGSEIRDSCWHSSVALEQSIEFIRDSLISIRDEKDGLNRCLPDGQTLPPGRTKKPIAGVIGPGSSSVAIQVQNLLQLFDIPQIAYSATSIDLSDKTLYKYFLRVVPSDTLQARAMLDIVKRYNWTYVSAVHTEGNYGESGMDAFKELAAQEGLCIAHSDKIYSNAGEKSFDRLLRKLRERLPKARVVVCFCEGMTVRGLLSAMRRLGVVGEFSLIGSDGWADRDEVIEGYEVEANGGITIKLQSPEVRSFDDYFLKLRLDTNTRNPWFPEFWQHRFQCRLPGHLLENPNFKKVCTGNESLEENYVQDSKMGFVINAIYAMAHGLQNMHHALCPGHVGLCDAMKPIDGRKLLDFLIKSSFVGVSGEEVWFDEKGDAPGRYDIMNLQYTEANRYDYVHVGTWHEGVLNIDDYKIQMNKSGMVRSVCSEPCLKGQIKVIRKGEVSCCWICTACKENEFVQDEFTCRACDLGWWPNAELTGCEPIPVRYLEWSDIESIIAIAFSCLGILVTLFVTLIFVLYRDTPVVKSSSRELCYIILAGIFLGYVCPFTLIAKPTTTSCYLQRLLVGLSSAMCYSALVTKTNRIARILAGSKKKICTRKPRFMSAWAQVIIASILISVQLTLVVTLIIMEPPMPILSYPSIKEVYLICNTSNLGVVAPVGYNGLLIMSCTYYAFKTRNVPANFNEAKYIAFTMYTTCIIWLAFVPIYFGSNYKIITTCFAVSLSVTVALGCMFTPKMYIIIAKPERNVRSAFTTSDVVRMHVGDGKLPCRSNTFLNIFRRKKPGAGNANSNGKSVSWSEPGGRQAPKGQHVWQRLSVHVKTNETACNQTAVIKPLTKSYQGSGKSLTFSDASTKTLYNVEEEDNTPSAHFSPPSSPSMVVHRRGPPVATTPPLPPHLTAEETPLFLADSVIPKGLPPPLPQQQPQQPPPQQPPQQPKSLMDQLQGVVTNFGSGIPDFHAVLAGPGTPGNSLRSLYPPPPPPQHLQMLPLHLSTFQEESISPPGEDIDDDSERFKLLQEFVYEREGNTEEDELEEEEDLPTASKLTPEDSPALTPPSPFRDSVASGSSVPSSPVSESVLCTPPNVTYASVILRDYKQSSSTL
Data set [10] relates to Rattus norvegicus. Nature of the data set: Antipsychotic-like effect in rat assessed as inhibition of MAP-induced prepulse inhibition at 1 mg/kg, po. Format: functional, organism-based. Further details: dose 1 mg/kg. The method, boiled down: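 Rat prepulse inhibition model of methamphetamine-induced disruption. Test article given orally at 1 mg/kg.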
Data set [11] can be described thus: Plasma clearance in rat at 1 mg/kg, po and 0.3 mg/kg, iv. The format is ADME, organism-based. In a few lines: as §3
Data set [12] has as its target Metabotropic glutamate receptor 8 (Homo sapiens, UniProt O00222). Briefly: Antagonist activity at human mGluR8 receptor expressed in CHO cell membranes assessed as inhibition of L-glutamate-induced calcium mobilization by FLIPR. Format: functional, cell-based.
For data set [13], the target named is T1, Metabotropic glutamate receptor 1. Briefly: Antagonist activity at human mGluR1 receptor quisqualic acid binding site expressed in CHO cell membranes assessed as inhibition of L-glutamate-induced calcium mobilization by FLIPR. The format is functional. The method, boiled down: as §1
Data set [14] deals with Brain. Briefly: Drug uptake in mouse brain at 1 mg/kg, po after 30 mins. The note with it: in vivo, 0.5 h.
Data set [15] deals with Metabotropic glutamate receptor 2 (Homo sapiens, UniProt Q14416). Briefly: Antagonist activity at human mGluR2 receptor expressed in CHO cell membranes assessed as inhibition of L-glutamate-induced calcium mobilization by FLIPR. The format is functional, cell-based.
The subject of data set [16] is Mus musculus. Nature of the data set: Plasma concentration in mouse at 1 mg/kg, po after 30 mins.
The nature of data set [17]: Half life in rat at 1 mg/kg, po and 0.3 mg/kg, iv. The format is ADME, organism-based. The following applies: in vivo. In a few lines: as §3

Each structure is given as a SMILES string. Calls of active or inactive are those of the source. The calls are words filed in the database; no cut-off is given here. Some results are limits rather than exact numbers.

T1 sequence (Q13255 whole entry): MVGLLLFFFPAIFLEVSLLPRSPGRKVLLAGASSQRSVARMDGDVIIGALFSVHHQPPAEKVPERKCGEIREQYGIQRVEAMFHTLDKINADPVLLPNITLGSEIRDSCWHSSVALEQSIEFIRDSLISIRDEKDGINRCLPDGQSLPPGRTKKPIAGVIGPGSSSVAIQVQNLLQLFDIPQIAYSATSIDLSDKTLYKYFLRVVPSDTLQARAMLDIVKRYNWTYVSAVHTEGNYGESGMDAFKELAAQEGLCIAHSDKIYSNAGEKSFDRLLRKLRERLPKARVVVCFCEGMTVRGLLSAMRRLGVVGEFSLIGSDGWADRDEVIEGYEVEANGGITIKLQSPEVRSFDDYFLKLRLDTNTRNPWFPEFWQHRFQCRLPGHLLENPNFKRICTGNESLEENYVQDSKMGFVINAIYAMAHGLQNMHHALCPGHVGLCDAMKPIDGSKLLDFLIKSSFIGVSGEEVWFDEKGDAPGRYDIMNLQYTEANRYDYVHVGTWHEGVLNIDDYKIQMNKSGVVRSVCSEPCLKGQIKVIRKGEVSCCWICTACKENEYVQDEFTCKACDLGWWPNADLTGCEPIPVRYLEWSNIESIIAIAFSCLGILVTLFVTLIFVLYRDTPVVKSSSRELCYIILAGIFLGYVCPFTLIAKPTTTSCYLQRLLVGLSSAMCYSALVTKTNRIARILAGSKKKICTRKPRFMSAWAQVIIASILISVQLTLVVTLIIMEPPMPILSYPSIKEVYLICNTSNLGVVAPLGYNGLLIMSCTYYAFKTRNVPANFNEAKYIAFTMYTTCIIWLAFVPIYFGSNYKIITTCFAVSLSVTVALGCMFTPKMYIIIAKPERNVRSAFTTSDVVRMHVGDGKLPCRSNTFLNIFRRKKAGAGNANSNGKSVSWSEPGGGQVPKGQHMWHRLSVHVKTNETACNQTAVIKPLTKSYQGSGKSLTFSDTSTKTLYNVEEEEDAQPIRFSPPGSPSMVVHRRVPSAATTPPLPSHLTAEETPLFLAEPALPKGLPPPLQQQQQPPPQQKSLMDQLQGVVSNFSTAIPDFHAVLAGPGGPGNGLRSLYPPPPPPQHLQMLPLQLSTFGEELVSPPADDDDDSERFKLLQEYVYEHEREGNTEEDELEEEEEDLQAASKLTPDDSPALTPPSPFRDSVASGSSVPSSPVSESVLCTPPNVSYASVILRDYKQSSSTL
Sequence of Metabotropic glutamate receptor 8 (O00222 whole entry): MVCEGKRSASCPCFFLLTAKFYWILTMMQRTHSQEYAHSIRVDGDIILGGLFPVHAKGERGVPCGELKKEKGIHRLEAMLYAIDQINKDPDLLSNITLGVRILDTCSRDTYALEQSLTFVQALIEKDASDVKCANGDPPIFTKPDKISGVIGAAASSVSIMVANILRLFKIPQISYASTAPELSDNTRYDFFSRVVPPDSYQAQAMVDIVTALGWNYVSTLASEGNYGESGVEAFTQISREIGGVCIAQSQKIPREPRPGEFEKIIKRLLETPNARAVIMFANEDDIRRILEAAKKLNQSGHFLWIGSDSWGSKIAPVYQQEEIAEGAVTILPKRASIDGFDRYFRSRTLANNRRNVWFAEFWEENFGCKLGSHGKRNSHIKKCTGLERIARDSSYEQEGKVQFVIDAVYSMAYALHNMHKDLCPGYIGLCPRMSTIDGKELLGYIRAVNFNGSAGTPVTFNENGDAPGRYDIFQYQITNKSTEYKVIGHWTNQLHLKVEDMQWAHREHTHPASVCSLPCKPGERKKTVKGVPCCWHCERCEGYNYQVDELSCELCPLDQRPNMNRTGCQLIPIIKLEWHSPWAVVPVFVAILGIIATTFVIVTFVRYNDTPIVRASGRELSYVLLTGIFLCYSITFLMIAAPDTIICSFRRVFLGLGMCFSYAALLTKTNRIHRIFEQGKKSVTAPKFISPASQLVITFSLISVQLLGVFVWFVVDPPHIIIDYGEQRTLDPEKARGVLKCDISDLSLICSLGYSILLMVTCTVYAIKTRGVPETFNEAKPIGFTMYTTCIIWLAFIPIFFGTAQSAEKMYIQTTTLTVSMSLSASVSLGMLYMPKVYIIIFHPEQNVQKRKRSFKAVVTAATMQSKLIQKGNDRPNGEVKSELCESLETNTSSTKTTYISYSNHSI

For the compound `Cc1c(-c2ccc(C(=O)N(C)C(C)C)cc2)nnn1-c1cccnc1`, in data set [1], the IC50 turned out to be 880 nM.

Compound `Cc1c(-c2ccc3c(c2)CN(C2CC2)C3=O)nnn1-c1cccnc1F` gave a logD in data set [2] of 1.9. The clearance in data set [3] was 8.1 mL/min/kg. In data set [4], this compound had a bioavailability of 100%. The 50% inhibitory concentration (IC50) in data set [1] worked out at 3.5 nM; in [6] it was 5400 nM. In data set [5], this compound had a half-life of 36 min.

For the compound `CCC(=O)c1ccc(-c2nnn(-c3cccnc3)c2C)cc1`, the IC50 in data set [1] is 170 nM.

On to `Cc1c(-c2ccc3ncccc3c2)nnn1-c1cccnc1`, for which the IC50 in data set [1] was determined as 4.9 nM.

For `Cc1c(-c2ccc3c(c2)CN(C(C)C)C3=O)nnn1-c1cccnc1F`, in [2], the pH-dependent lipophilicity (logD) worked out at 2.2. The compound further displayed a clearance in data set [3] of 5.9 mL/min/kg. For the same compound, in data set [4], the bioavailability came to 96%. For the same compound, the IC50 in [1] came to 5.5 nM; in data set [6], 2300 nM. Further, the half-life in data set [5] is 132 min.

With `Cc1c(-c2cccc(C(=O)OC(C)C)c2)nnn1-c1cccnc1`, the half-maximal inhibitory concentration (IC50) in data set [1] was 2400 nM.

`Cc1c(-c2ccc(C(=O)NC(C)C)cc2)nnn1-c1cccnc1`: the IC50 in data set [1] was found to be 210 nM.

With `Cc1c(-c2ccc(C(=O)c3ccccc3)cc2)nnn1-c1cccnc1`, the IC50 in data set [1] was 3900 nM.

Regarding `Cc1c(-c2ccc3c(c2)CC(C)(C)C3=O)nnn1-c1cccnc1`, the IC50 in [1] came to 11 nM.

In turn, `CCN1Cc2cc(-c3nnn(-c4cccnc4F)c3C)ccc2C1=O` came in with a logD in [2] of 1.8. In [3], this compound registered a clearance of 19 mL/min/kg. The bioavailability in [4] turned out to be 62%. For the same compound, the IC50 in [1] was determined as 3.3 nM; in [6], 1100 nM. In [5], this compound gave a half-life of 18 min.

As to `Cc1c(-c2ccc3c(c2)CN(C(C)C)C3=O)nnn1-c1ccc(F)cc1F`, the outcome in data set [7] was inactive. In [8], this compound returned a bioavailability of 46%. The IC50 in data set [9] was 3.6 nM; in data set [12] it was more than 10000 nM; in data set [13], more than 10000 nM; in data set [15], more than 10000 nM. In addition, the outcome in data set [10] was Active. In data set [11], the clearance was 20 mL/min/kg. For the same compound, the Drug uptake in [14] is on record as 0.45 nmol/g. The concentration at 0.5 h in [16] is 170 nM. This compound also gave a half-life in [17] of 42 min.

On to `CCCN1Cc2cc(-c3nnn(-c4cccnc4F)c3C)ccc2C1=O`, for which the logD in data set [2] amounted to 2.3. The clearance in data set [3] was 5.5 mL/min/kg. Also, the bioavailability in data set [4] is 100%. The IC50 in data set [1] is 3.6 nM; in data set [6], 2800 nM. In [5], this compound gave a half-life of 60 min.

In the case of `Cc1c(-c2ccc(C(=O)N3CCCC3)cc2)nnn1-c1cccnc1`, the IC50 in data set [1] is 1800 nM.

`Cc1nc2cc(-c3nnn(-c4cccnc4)c3C)ccc2s1`: the IC50 in [1] was found to be 1500 nM.

With `Cc1c(-c2ccc3[nH]ccc3c2)nnn1-c1cccnc1`, the IC50 in [1] is 250 nM.

As to `CC(=O)c1ccc(-c2nnn(-c3cccnc3)c2C)cc1`, the IC50 in [1] was found to be 470 nM.

In the case of `Cc1c(-c2ccc3c(c2)CCC3=O)nnn1-c1cccnc1`, the IC50 in data set [1] turned out to be 69 nM.

For the compound `Cc1c(C2=CCN(C(=O)N(C)C(C)C)CC2)nnn1-c1cccnc1F`, the half-life in data set [5] was 12 min. In data set [6], the IC50 is more than 10000 nM.

As for `Cc1c(-c2ccc(C(=O)OC(C)C)cc2)nnn1-c1cccnc1`, in data set [1], the IC50 stood at 33 nM.

Regarding `Cc1c(-c2ccc3c(c2)CC(C2CC2)C3=O)nnn1-c1cccnc1` (stereo not drawn), the half-maximal inhibitory concentration (IC50) in [1] was 2.6 nM.

On to `Cc1c(-c2ccc3ccccc3c2)nnn1-c1cccnc1`, for which the IC50 in data set [1] came to 300 nM.

In the case of `Cc1c(-c2ccc(C(=O)C3CC3)cc2)nnn1-c1cccnc1`, the IC50 in [1] was determined as 22 nM.

In general, IC50 refers to the concentration needed to halve the response being measured. In general, logD refers to the decadic logarithm of the distribution of all forms, ionised or not, between an organic phase and buffer at a given pH. A low value points to lower lipophilicity. In general, bioavailability refers to the share of a dose that reaches the circulation, judged against a reference dose that is usually intravenous. What is called half-life is how long it takes for the measured level to halve. Lower therefore signals fast loss.

The values are drawn from ChEMBL document CHEMBL1155999, “Discovery and biological profile of isoindolinone derivatives as novel metabotropic glutamate receptor 1 antagonists: a potential treatment for psychotic disorders” (Bioorg Med Chem Lett, 2009).
